# Hep lipid drop: inhibitors of hepatocyte lipid droplet formation, primary screen, imaging, high-throughput imaging, BODIPY stain | AML12 mouse hepatocytes, oleate lipid droplets | actives 0.4% (n = 240,000) | inhibition, % at 6.5 µM | AID 1656, 2009;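 active means lipid droplet intensity inhibited by at least 50%, with more than 500 cells counted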
#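 System: AML12 hepatocytes (mouse). Probe or stimulus: oleic acid at 100 µM to induce lipid droplet formation. Times: overnight treatment with compound plus oleate. Detection: Image-based BODIPY and DAPI two-channel analysis. Evaluation: percent inhibition of filter-corrected integrated lipid droplet intensity per well.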
# FXN GAA850 act: FXN promoter activators, primary screen, cell-based, luciferase luminescence, HEK293 lucGAA850. actives 0.56% (n = 360,000). activation, % at 6 µM. HEK293 lucGAA850 FXN promoter luciferase reporter, 24 h; percent of 10 µM SAHA response;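 active means activation above the average of all compounds screened plus 3 SD, cutoff fixed separately per campaign, cut at about 7.5% in these data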;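 further: 0% = DMSO wells and 100% = 10 µM SAHA wells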
# Rce1 inhib: yeast Rce1p protease inhibitors, primary screen, biochemical, fluorescence, cell-free homogeneous; CAAX prenyl protease 2 (Saccharomyces cerevisiae (strain ATCC 204508 / S288c)), Q03530; AID 2563, 2010; yeast membranes, quenched prenylated peptide cleavage fluorescence; actives 0.27% (n = 290,000); calls only;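 active means fall in fluorescence gain of 50% or more versus controls, with final raw signal at or below 3038400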;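 further: plate controls were neutral control wells for no effect and wells lacking membranes for full effect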
# proCasp3 act: activators of human procaspase-3 D3A mutant, primary screen, biochemical, absorbance, PC-3 D3A mutant, single concentration. activation, % at 8.5 µM. recombinant procaspase-3 D3A, Ac-DEVD-pNA absorbance 405 nm. actives 0.11% (n = 330,000). Caspase-3 (Homo sapiens), P42574. AID 463141, 2010;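 active means activation above the mean of all tested compounds plus 3 SD, cut at about 21% in these data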;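 further: 0% = DMSO alone and 100% = DMSO wells spiked with extra 5 µM PC-3 D3A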
#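 Assay system: Procaspase-3 D3A mutant, all three cleavage aspartates alanine. Buffer or medium: Zinc-free HEPES saline buffer with Triton X-100. Times: 1 h compound preincubation, 2 h substrate hydrolysis at 25 °C. Measured by: 405 nm absorbance of p-nitroaniline, reads at 0 and 120 min. Read-out basis: percent activation relative to control range. Replicates: singlicate.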
# procasp7 counter: procaspase-7 activators, primary screen, counter-screen for procaspase-3 activator project, biochemical, absorbance, HTS, human. activation, % at 8.5 µM. Caspase-7 (Homo sapiens), P55210. actives 0.093% (n = 330,000). recombinant procaspase-7, Ac-DEVD-pNA absorbance 405 nm; D23A/D198A/D206A triple mutant, cannot self-cleave; scale: DMSO 0, 5 µM enzyme 100;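 active means percent activation above the screen-wide mean plus 3 SD, cut at about 25% in these data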
#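 Assay system: Uncleavable procaspase-7 mutant enzyme | Input: 2 µM procaspase-7 mutant as dispensed | Timing: 1 h compound preincubation, 2 h substrate cleavage, 25 °C | Repeats: One well per compound | Control set: DMSO wells as 0%, DMSO with 5 µM added PC-7 as 100% | Technique: Epi-absorbance of released pNA at 405 nm, two timepoints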
# p-CIP stab down: p/CIP-EGFP fusion destabilizers, primary screen, fluorescence, F442A cells | actives 0.01% (n = 290,000) | Q05BA5 | 16 h | decrease of EGFP signal, % at 10 µM;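 active means EGFP signal decrease of at least 30% at 10 µM or well 3 SD below plate mean, unless failing retest; inactive means the rest, including hits failing retest or dose response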
# Target sequence (Q05BA5 1-1403): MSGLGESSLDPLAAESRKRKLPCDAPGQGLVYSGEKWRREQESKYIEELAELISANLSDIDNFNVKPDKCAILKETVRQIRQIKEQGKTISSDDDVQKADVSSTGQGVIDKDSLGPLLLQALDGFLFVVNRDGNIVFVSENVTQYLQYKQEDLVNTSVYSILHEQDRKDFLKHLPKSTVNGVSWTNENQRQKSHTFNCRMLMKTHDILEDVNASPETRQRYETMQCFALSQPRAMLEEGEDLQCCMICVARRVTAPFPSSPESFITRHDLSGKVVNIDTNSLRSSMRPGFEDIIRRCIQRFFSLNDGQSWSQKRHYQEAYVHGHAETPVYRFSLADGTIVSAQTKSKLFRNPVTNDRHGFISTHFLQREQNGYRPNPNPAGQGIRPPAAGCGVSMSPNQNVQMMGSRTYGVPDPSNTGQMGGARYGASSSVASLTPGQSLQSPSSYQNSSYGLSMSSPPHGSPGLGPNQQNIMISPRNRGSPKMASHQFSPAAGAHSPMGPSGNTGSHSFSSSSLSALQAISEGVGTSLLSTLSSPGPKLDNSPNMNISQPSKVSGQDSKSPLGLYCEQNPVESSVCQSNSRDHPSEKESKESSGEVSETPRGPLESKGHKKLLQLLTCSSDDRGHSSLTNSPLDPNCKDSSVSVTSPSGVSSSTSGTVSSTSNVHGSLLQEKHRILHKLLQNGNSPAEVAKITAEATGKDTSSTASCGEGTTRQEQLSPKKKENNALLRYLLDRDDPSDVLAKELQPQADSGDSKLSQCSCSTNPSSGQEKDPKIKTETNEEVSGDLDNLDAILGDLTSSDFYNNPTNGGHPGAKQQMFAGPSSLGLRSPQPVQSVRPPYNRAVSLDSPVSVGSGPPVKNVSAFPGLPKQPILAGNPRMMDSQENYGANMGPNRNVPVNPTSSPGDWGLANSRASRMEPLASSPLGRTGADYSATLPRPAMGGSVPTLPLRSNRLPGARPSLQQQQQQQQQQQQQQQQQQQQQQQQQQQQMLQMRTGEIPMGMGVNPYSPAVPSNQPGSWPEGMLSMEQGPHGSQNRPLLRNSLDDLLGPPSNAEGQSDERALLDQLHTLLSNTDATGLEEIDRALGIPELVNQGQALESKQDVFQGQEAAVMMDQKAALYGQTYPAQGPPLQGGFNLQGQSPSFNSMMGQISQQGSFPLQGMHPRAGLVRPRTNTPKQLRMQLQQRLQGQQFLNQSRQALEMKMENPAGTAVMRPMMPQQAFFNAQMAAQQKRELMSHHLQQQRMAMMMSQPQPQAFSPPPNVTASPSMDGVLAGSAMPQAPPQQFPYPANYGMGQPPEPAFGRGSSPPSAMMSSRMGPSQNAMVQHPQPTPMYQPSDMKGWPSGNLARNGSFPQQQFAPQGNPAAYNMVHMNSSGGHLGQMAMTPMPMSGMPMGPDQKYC
# Hep lipid conf: hepatocyte lipid droplet accumulation inhibitors, confirmation, imaging, AML12 mouse hepatocytes, single concentration, high-content. inhibition, % at 5.2 µM. actives 65% (n = 870). BODIPY lipid droplet imaging; droplets induced with 100 µM oleic acid. shares compounds with Hep lipid drop;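 active means inhibition of lipid droplet metric at least 50%, with more than 300 cells in each of four replicates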;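 further: plate controls were DMSO with oleic acid for no effect and 5 µM Triacsin-C for full effect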
# AML12 tox img: AML12 hepatocyte cytotoxicity, counter-screen for hepatic lipid droplet formation project, imaging, DAPI nuclear morphology imaging; actives 3% (n = 870); shares compounds with Hep lipid drop; AML12 mouse hepatocytes; stronger effect = higher value; cells fed 100 µM oleate overnight; z-score at 5 µM; AID 463200, 2010; in the data active means z-score above about 6.3;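 further: compound exposure lasted overnight at 37 °C before fixation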
# AML12 tox ATP: AML12 hepatocyte cytotoxicity, confirmation, cytotoxicity control for hepatic lipid droplet formation project, cell-based, single concentration | shares compounds with Hep lipid drop | AML12 mouse hepatocyte viability, ATP luminescence; cells loaded with 100 µM oleic acid | cytotoxicity, % at 50 µM | 530 tested, under 10 active | AID 463219, 2010;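 active means cytotoxicity above 50% in each of four replicates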;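 further: compound exposure lasted overnight at 37 °C before the ATP read; 0% = DMSO-treated cells and 100% = wells with no cells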
# Numbers without * were called inactive; i = inactive; . = no result shown. Most compounds without a hit are left out; they make up all but 1.2% or so of the library.
SMILES,Hep lipid drop,FXN GAA850 act,Rce1 inhib,proCasp3 act,procasp7 counter,p-CIP stab down,Hep lipid conf,AML12 tox img,AML12 tox ATP
Cc1ccsc1C(=O)N1CCC1(C)C(=O)NCCC#N (centres undefined),.,-2.6,.,.,.,.,.,.,.
COc1cccc(-c2nc(NCc3ccco3)c3ccccc3n2)c1O,3.3,2.7,i,-3.3,6.2,-4.8,.,.,.
CN(Cc1ccc(F)cc1)C(=O)CCc1nnc(-c2ccccc2)o1,-1.7,3.7,i,4.0,-7.7,3.6,.,.,.
c1cc2c3c(cccc3c1)NC1(CCC3(CC1)Nc1cccc4cccc(c14)N3)N2,51.2*,-2.0,i,-3.7,-15.5,7.5,13.9,0.331,.
COc1ccc(OC)c(NC(=O)Cc2coc3ccc4ccccc4c23)c1,50.6*,0.9,i,-5.8,7.9,3.0,85.5*,0.517,11.9
CC(C)(C)C(=O)/C=c1\[nH]c(=O)/c(=C\c2ccc(F)cc2)s1,67.0*,0.5,i,-12.4,-12.6,1.4,98.4*,0.889,5.6
COc1ccc(CCNC(=O)CCS(=O)(=O)c2ccc(C)cc2)cc1OC,3.0,0.4,i,3.5,-0.6,-14.4,.,.,.
Cc1cc(C)n(-c2nc3c(c(=O)[nH]c(=O)n3C)n2CC(O)COc2ccc(Cl)cc2Cl)n1 (centres undefined),52.4*,0.3,i,-2.8,-8.4,-2.9,-16.1,0.685,.
CCOc1ccccc1NC(=O)CC1Nc2cc(C)c(C)cc2NC1=O (centres undefined),58.6*,1.1,i,-13.4,-8.4,-7.5,66.6*,1.3,.
CCCSC1=C(C#N)C(c2cccs2)C(C(=O)Nc2ccccc2)=C(C)N1 (centres undefined),54.1*,-5.3,i,4.0,11.9,-6.4,92.5*,-0.173,-2.5
CC1(Cc2c(Cl)cccc2Cl)C(=O)Nc2cc(-c3ccccc3Cl)ccc21 (centres undefined),.,-2.9,.,.,.,.,.,.,.
CCOC(=O)c1ccc(NC(=O)CCOc2ccc(C)cc2)cc1,65.6*,1.4,i,2.9,8.5,-4.0,89.7*,-0.812,6.1
Cc1ccc(C)c(NC(=O)Cn2cc(C(=O)C3CC3)c3ccccc32)c1,75.2*,1.8,i,-4.7,2.4,4.9,93.7*,-0.527,18.9
Cc1ccc(NC(=O)Cn2cc(C(=O)C3CC3)c3ccccc32)c(C)c1,17.4,-2.8,i,3.6,-6.4,1.0,.,.,.
CC1CCCN(C(=O)c2ccc3c(c2NCCO)C(=O)c2ccccc2C3=O)C1 (centres undefined),53.9*,-2.3,i,-4.8,-4.4,-2.5,104.9*,-0.187,32.6
COc1nc(N)nc(N2CCOCC2)n1,-4.8,1.1,i,6.5,-4.9,-6.6,.,.,.
CC1(C(=O)NCc2ccco2)Cc2c(-c3cccc(C(N)=O)c3)ccnc2O1 (centres undefined),.,-5.7,.,.,.,.,.,.,.
COc1ccc(-c2cnc(SCC(=O)Nc3nc(C(C)(C)C)cs3)n2Cc2ccco2)cc1,64.2*,2.6,i,-10.2,4.5,-1.5,93.8*,1.43,-31.5
O=C1C=CC(=O)N1c1ccc2c(c1)Cc1cc(F)ccc1-2,.,-0.6,.,.,.,.,.,.,.
O=C(Cc1cccc2ccccc12)Nc1c(F)cccc1F,55.0*,1.0,i,-4.5,4.2,-14.3,82.3*,-0.754,8.5
COc1ccc(N=C2C(=Nc3ccc(OC)cc3)N(c3ccccc3)C(=S)N2C(=O)c2ccc(Cl)cc2)cc1,47.9,0.7,i,1.9,-5.8,5.9,.,.,.
CCOc1ccc(CCNC(=O)COC(=O)c2c(C)nn(-c3ccccc3)c2C)cc1OCC,86.5*,-3.8,i,-2.1,-1.1,0.4,110.0*,-0.393,15.4
CC(=O)c1ccc(S(=O)(=O)NCCOc2ccccc2)cc1,.,0.7,.,.,.,.,.,.,.
CC1(C)C(=O)NCCN1C(=O)CC1C(=O)NCCN1CC(c1ccccc1)c1ccccc1 (centres undefined),1.6,1.2,i,-0.7,1.1,-15.4,.,.,.
O=Cc1ccc(-c2cccs2)s1,.,-11.8,.,.,.,.,.,.,.
SMILES,Hep lipid drop,FXN GAA850 act,Rce1 inhib,proCasp3 act,procasp7 counter,p-CIP stab down,Hep lipid conf,AML12 tox img,AML12 tox ATP
Nc1ccc2nc(Cc3ccccc3)[nH]c2c1,54.1*,1.5,i,-5.8,-5.4,-3.7,-10.9,0.198,.
COc1ccc(C[C@H]2CN3C(=NC[C@H]3Cc3ccccc3)N2CCNC(=O)c2ccc(C)c(Br)c2)cc1,54.2*,-8.9,i,-1.0,-4.5,6.0,-2.7,-0.0185,.
CCOC(=O)c1ccc(NC(=O)[C@@H]2CCC(=O)N2C2OC(=O)c3c2ccc(OC)c3OC)cc1 (some centres undefined),.,0.9,.,.,.,.,.,.,.
CC1(C(=O)NS(=O)(=O)c2ccc(C#N)cc2)CCN1C(=O)C1(c2ccccc2)CCCC1 (centres undefined),.,-0.8,.,.,.,.,.,.,.
CCn1cc([N+](=O)[O-])c(C(=O)N2N=C(c3ccc4ccccc4c3)CC2c2cc(Br)ccc2O)n1 (centres undefined),89.4*,0.5,i,7.4,1.4,1.2,77.2*,-1.47,11.0
Cc1cccc(OCC(=O)Nc2ccc3c(c2)nc(CCN2CCN(c4ccccn4)CC2)n3C)c1,0.2,-0.8,i,3.6,3.4,-3.2,.,.,.
CCOC(=O)C1CCCN(S(=O)(=O)c2cnc(Cl)c(Br)c2)C1 (centres undefined),2.8,1.9,i,6.1,-4.0,-1.6,.,.,.
CCOc1ccc(CCNC(=O)c2nnc(Cc3ccc(F)cc3)o2)cc1OCC,101.6*,0.0,i,-2.4,-2.3,1.8,106.0*,-0.348,10.1
O=C(N/N=C/c1ccccc1)C(=O)N/N=C/c1ccccc1,1.9,-1.4,i,8.3,8.0,1.2,.,.,.
